Bioassay records as filed in PubChem BioAssay.
Shown are actives, neighbours in structure and some others; about 5.9% of the full set was active somewhere.
Pf Dd2 inh: inhibitors of Plasmodium falciparum Dd2 growth; P. falciparum Dd2 growth, SYBR Green, 72 h; hits give low values; activity change, % at 10 µM; 2.3% of 94,000 active; AID 1159554; in the data active means activity change below about -80%; inconclusive means no clear call, values can overlap the other calls
T cruzi growth: inhibitors of T. cruzi proliferation | 5.9% of 77,000 active | inhibition, % at 8.34 µM | T. cruzi beta-gal in NIH3T3, GalScreen luminescence, 90 h;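 active means mean inhibition above about 93%, with at least 55% of replicates each passing it, limit read from the data, passing the limit was not always enough; inconclusive means only one of those two conditions holds; inactive means neither condition holds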
IDH1 R132H inh: IDH1 R132H (human) inhibition. IDH1 R132H reductase, diaphorase/resazurin fluorescence, 60 min. inhibition, % at 10 µM. 0.18% of 70,000 active. AID 624101; in the data active means inhibition above about 34%; inconclusive means no clear call, values can overlap the other calls; inactive means below about 11%;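 further: 0% = DMSO and 100% = no enzyme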
Target sequence (O75874 whole entry R132H): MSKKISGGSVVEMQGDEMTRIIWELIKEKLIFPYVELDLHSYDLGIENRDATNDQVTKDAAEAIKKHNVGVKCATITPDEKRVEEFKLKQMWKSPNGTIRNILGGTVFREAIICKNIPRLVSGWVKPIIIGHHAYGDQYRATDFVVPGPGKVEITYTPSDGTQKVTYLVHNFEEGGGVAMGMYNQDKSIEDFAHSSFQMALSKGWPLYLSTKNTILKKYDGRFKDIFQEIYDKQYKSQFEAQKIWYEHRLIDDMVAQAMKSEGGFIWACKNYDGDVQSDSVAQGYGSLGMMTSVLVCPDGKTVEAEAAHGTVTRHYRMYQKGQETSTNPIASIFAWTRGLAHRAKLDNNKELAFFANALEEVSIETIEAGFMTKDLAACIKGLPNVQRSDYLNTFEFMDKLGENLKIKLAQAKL
GASC1 inh: KDM4C (human) demethylase inhibition | Q9H3R0 | GST-KDM4C 2-372, H3K9me3 peptide, LANCE TR-FRET | inhibition, % at 12.5 µM | 0.15% of 96,000 active | AID 720574;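 active means mean replicate inhibition above about 25%, with at least 55% of replicates also reaching it, limit read from the data, passing the limit was not always enough; inconclusive means only one of those two conditions met; inactive means neither condition met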
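System: N-terminal GST-fused human GASC-1 (KDM4C) fragment, residues 2-372; amount: enzyme final amount 10 nM; incubation: reaction 30 min RT, detection step 1 h RT; medium: HEPES buffer, pH 7.5, plus ascorbate; technique: LANCE TR-FRET, Eu antibody, ULight-streptavidin, EDTA, ex 340 nm, em 618/671 nm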
* = called active by the depositor; ? = inconclusive; . = no result shown; ! = repeats disagree.

SMILES	Pf Dd2 inh	T cruzi growth	IDH1 R132H inh	GASC1 inh
C[C@@H]1O[C@@H](Oc2ccc(-c3coc4cc(O[C@@H]5O[C@@H](C)[C@H](O)[C@@H](O)[C@H]5O)ccc4c3=O)cc2)[C@H](O)[C@H](O)[C@H]1O	.	.	0.2	.
C[C@@H]1CCCCO[C@H](CN(C)Cc2ccccc2)[C@H](C)CN([C@@H](C)CO)C(=O)c2cc(NC(=O)Nc3ccc(F)cc3)ccc2O1	-84.4*	76.0	.	-1.1
O=S(=O)(Cc1ccccc1)N1[C@H](CO)[C@@H](c2ccccc2)C12CN(CCC(F)(F)F)C2	-84.0*	.	.	-0.9
N#Cc1cccc(-c2ccc([C@H]3[C@H]4CN(C(=O)Nc5ccccc5)CCCCN4[C@H]3CO)cc2)c1	12.7	57.2	.	-0.6
OC[C@H]1[C@H](c2ccccc2)C2(CN(Cc3ccccc3F)C2)N1Cc1ccccc1F	-93.5*	.	.	5.3
CC(=O)Nc1ccc(S(=O)(=O)NC2(C(F)(F)F)C(=O)N(C3CCCCC3)C(C)=C2C(C)=O)cc1 (stereo not given)	.	.	-0.1	.
C[C@@H]1CN([C@@H](C)CO)C(=O)c2cccc(NC(=O)C3CCCCC3)c2O[C@@H]1CN(C)Cc1ccc(C(=O)Nc2ccccc2N)cc1	-84.7*	57.3	.	0.4
CCCNC(=O)C[C@@H]1C[C@H]2c3cc(NC(=O)CN(C)C)ccc3O[C@H]2[C@H](CO)O1	24.3	16.0	45.3*	39.7*
C[C@@H]1CN([C@@H](C)CO)C(=O)c2cccc(NC(=O)CCCCCC(=O)Nc3ccccc3N)c2O[C@@H]1CN(C)Cc1ccc(Cl)c(Cl)c1	-92.6*	91.5	.	-2.0
COc1ccc2c3c(n(C)c2c1)[C@@H](CO)N(CC1CCCC1)CC31CCN(C(=O)CN(C)C)CC1	-85.0*	.	.	1.5
COc1ccc(CN2CC3(CCN(C(=O)Cc4ccncc4)CC3)c3c([nH]c4cc(OC)ccc34)[C@@H]2CO)cc1	-86.0*	.	.	-2.1
OC[C@@H]1[C@H](c2ccc(-c3ccc(F)cc3)cc2)[C@H](CNC2CCCC2)N1CCC(F)(F)F	-89.0*	.	.	-2.0
COc1ccc2c3c(n(C)c2c1)[C@@H](CO)N(C(=O)Nc1ccc(F)cc1)CC31CCN(Cc2cccnc2)CC1	-89.0*	.	.	1.4
COCCN(C[C@H]1N[C@H](CO)[C@@H]1c1ccc(-c2cccc(F)c2)cc1)C(C)=O	-10.4	86.6	.	-0.1
CC(C)(C)OC(=O)CC[C@@]12N=C(c3ccc(OCCCO)cc3)O[C@@H]1c1ccccc1CN(CCS(=O)(=O)c1ccccc1)C2=O	.	.	0.5	.
O=C(CCN1C(=O)c2ccc([N+](=O)[O-])cc2C1=O)Nc1cccc(I)c1	.	.	0.3	.
O=C(NO)c1cccc(C(=O)N/N=C/c2ccc(O)c(O)c2O)c1	.	.	-1.1	.
C[C@@H]1CCCCO[C@@H](CN(C)Cc2ccc(C(F)(F)F)cc2)[C@H](C)CN([C@@H](C)CO)C(=O)c2cc(NC(=O)Nc3ccc(F)cc3)ccc2O1	-53.6	93.8	2.1	-0.2
COc1ccc2c3c(n(C)c2c1)[C@@H](CO)N(S(C)(=O)=O)CC31CCN(C(=O)CN(C)C)CC1	-88.6*	.	.	0.1
C[C@H]1CN([C@@H](C)CO)C(=O)c2cc(C#Cc3ccccc3F)cnc2O[C@@H]1CN(C)C(=O)C1CCCCC1	-84.6*	.	-3.3	-0.6
Cn1c(CSc2ccnc3cc(Cl)ccc23)nnc1SCC(=O)c1ccc(Cl)s1	.	.	0.2	.
CC(C)CC#Cc1ccc2c(c1)O[C@H](CN(C)C(=O)Cc1cccnc1)[C@H](C)CN([C@H](C)CO)S2(=O)=O	11.5	.	51.8*	1.8
C[C@@H]1CCCCO[C@H](CN(C)C(=O)Nc2ccc(C(F)(F)F)cc2)[C@H](C)CN([C@H](C)CO)C(=O)c2cc(NS(=O)(=O)c3ccccc3)ccc2O1	-86.3*	97.9	.	0.3
CCCN(C)C[C@H]1OCCCC[C@@H](C)Oc2ccc(NS(=O)(=O)c3ccc(C)cc3)cc2C(=O)N([C@H](C)CO)C[C@H]1C	-89.3*	75.2	.	-4.7
CCCNC(=O)N1[C@H](CO)[C@@H](c2ccc(-c3cccc(OC)c3)cc2)[C@@H]1C#N	-21.4	86.4	.	-1.8
SMILES	Pf Dd2 inh	T cruzi growth	IDH1 R132H inh	GASC1 inh
CCc1nc(SCC(=O)N(c2ccccc2)c2ccccc2)n[nH]1	.	.	0.1	.
C[C@H]1CCCCO[C@H](CN(C)C(=O)Nc2ccc(C(F)(F)F)cc2)[C@@H](C)CN([C@@H](C)CO)C(=O)c2cc(NS(=O)(=O)c3ccc(F)cc3)ccc2O1	-81.8*	93.5	0.3	0.7
COc1cccc(S(=O)(=O)N(C)C[C@H]2OCc3ccccc3-c3c(n(C)c4ccccc34)C(=O)N([C@@H](C)CO)C[C@@H]2C)c1	-83.4*	34.7	.	-10.7
COc1ccc(C)cc1S(=O)(=O)N1CCC(C(=O)Nc2cccc(C(C)=O)c2)CC1	.	.	0.1	.
Cc1ccc(-c2ccc([C@@H]3[C@H](CO)N4CCCCN(S(=O)(=O)c5ccccc5C)C[C@@H]34)cc2)cc1	-81.8*	-15.3	.	-2.7
C[C@@H]1CN([C@H](C)CO)C(=O)c2cccc(NC(=O)CCCCCC(=O)Nc3ccccc3N)c2O[C@@H]1CN(C)Cc1ccc(Cl)c(Cl)c1	-91.3*	.	.	1.4
O=C1C(=O)N(CC2CCCO2)C(c2cccc(Oc3ccccc3)c2)C1C(=O)c1ccco1 (stereo not given)	.	.	14.3	.
O=C(OCc1cccc([N+](=O)[O-])c1)c1ccc(NC(=O)c2ccco2)cc1	.	.	0.4	.
C[C@@H]1CN([C@@H](C)CO)C(=O)c2cc(NS(=O)(=O)c3cccs3)ccc2O[C@@H](C)CCCCO[C@@H]1CN(C)S(=O)(=O)c1ccc(F)cc1	-83.0*	61.4	.	-2.0
CN1CCN(CC(=O)N2N=C(c3c(-c4ccccc4)c4cc(Cl)ccc4[nH]c3=O)CC2c2ccccc2)CC1 (stereo not given)	.	.	2.4	.
C[C@@H]1CN([C@H](C)CO)C(=O)c2c(c3ccccc3n2C)-c2ccccc2CO[C@@H]1CN(C)Cc1cccc(C(F)(F)F)c1	-87.0*	.	.	-2.9
COc1cccc(NC(=O)N2[C@@H](CO)[C@H](c3ccccc3)[C@@H]2CNCC(C)C)c1	-91.1*	.	.	-1.4
C[C@@H]1CN([C@@H](C)CO)C(=O)c2cc(NC(=O)Nc3ccccc3)ccc2O[C@@H](C)CCCCO[C@H]1CN(C)Cc1ccccc1	-66.6	.	.	-0.2
C[C@H](CO)N1C[C@H](C)[C@@H](CN(C)S(=O)(=O)c2cn(C)cn2)Oc2ccc(NC(=O)CCC(F)(F)F)cc2CC1=O	41.9	-10.8	9.7	25.7*
COc1ccc2c3c(n(C)c2c1)[C@H](CO)N(C(=O)Nc1ccc(F)cc1)CC31CN(C(=O)c2ccc3c(c2)OCO3)C1	-89.2*	.	.	-1.8
NC(=O)c1ccc(NC(=O)C2CCCN(S(=O)(=O)c3ccc(Br)cc3)C2)cc1 (stereo not given)	.	.	0.3	.
Cc1ccc(S(=O)(=O)N2C[C@@H]3N[C@H](C2)C3c2ccc(-c3ccncc3)cc2)cc1 (stereo not given in full)	-80.7*!	.	.	0.6
CC(=O)c1cccc(NC(=O)Cn2nc([N+](=O)[O-])c(Br)c2C)c1	.	.	0.0	.
CN(CC(=O)Nc1cccc(Cl)c1)S(=O)(=O)c1ccccc1	.	.	0.6	.
CCCC(=O)N1CC2(C1)CN(Cc1ccccc1F)[C@H](CO)c1c2c2ccc(OC)cc2n1C	-86.9*	.	.	-0.3
